Compound activity: PubChem BioAssay, several laboratories
Mdm2 ligase inh: inhibitors of human Mdm2 E3 ubiquitin ligase; cell-based MDM2 ubiquitination luciferase reporter, 2 h; 0 = plate control, 100 = twice control, blank-subtracted; signal enhancement, % at 5 µM; actives 0.11% (n = 210,000);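 active means signal enhancement of 30% or more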;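 further: luminescence tracks abundance of the self-degrading MDM2-luciferase fusion protein; higher signal means inhibition of MDM2 E3 ligase activity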
Target sequence (Q00987 whole entry, looked up, the tested form may be a part): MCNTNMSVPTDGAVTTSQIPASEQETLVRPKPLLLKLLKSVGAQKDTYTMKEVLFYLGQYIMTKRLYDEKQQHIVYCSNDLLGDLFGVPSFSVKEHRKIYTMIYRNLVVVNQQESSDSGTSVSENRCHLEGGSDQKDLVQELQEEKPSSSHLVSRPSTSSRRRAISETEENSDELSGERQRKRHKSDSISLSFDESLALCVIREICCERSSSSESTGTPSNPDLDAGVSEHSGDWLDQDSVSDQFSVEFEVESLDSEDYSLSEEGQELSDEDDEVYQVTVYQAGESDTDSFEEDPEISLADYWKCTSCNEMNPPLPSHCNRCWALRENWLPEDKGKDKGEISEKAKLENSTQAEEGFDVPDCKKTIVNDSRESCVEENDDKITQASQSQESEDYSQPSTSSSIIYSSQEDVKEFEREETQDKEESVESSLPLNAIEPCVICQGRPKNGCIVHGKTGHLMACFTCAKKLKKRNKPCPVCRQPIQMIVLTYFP
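Assay system: stable mammalian line carrying autodegrading MDM2–luciferase fusion reporter; Input: 2000 cells in each well; Compound dosing: single-point 5 µM; Schedule: 2 h compound exposure at 37 °C; Signal: SteadyLite luciferase luminescence after 15 min room-temperature reagent incubation; Evaluation: % luminescence enhancement versus blank-corrected plate control mean; Benchmarks: plate controls and plate blanks.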
p47phox inh: blocks human p47phox regulatory protein of NADPH oxidases. actives 0.53% (n = 220,000). p47phox/p22phox peptide binding, fluorescence polarization, 2 h. P14598. AID 1274. inhibition, % at 24.7 µM;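 active means inhibition above about 30%, limit read from the data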;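 further: 0% = p47phox with labelled peptide and 100% = labelled peptide alone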
Tb hexokinase: T. brucei hexokinase 1 inhibition; AID 1430; actives 0.11% (n = 220,000); inhibition, % at 10 µM; recombinant TbHK1, G6PDH-coupled NADH A340;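 active means inhibition of 50% or more in the single-dose primary screen; inactive means inhibition below 50%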
Rad51 HR inh: blocks human Rad51 in homologous recombination | actives 0.085% (n = 200,000) | hRad51 DNA strand exchange, fluorescence dequenching | Q06609 | inhibition, % at 10 µM | AID 1385;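 active means inhibition above 40% at the single screening dose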;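 further: 0% = DMSO control wells and 100% = blanks with heterologous ssDNA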
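Material: Human Rad51 nucleoprotein filaments preassembled on unlabelled ssDNA | Also added: Labelled 47-mer dsDNA for strand exchange | Dosing: Single dose, 10 µM final compound | Schedule: 30-min compound preincubation and 15-min exchange, both room temperature | Technique: Fluorescence dequenching at 485/520 nm | Measure: Percent inhibition relative to plate controls and blanks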
Numbers without * were called inactive; nt = no result shown; + = active, no number. Compounds with a hit are over-represented: about 0.75% of the library has one in this group of screens.

SMILES	Mdm2 ligase inh	p47phox inh	Tb hexokinase	Rad51 HR inh
Cn1nc(C(=O)OCC(=O)NC2CCS(=O)(=O)C2)c2ccccc2c1=O (stereo not drawn)	-8.6	-8.8	-2.1	6.2
COc1cccc(-n2nc3c(=O)n(Cc4ccccc4Cl)nc(C)c3c2C)c1	nt	84.1*	-7.4	nt
CC1CCCN(C2=C(NS(=O)(=O)c3ccc(Cl)cc3)C(=O)c3ccccc3C2=O)C1 (stereo not drawn)	1.8	50.4*	-2.9	-0.7
CCOC(=O)C1=C(C)OC(N)=C(C#N)C1c1cc2cc(C)ccc2nc1N1CCCCC1 (stereo not drawn)	2.8	48.6*	-5.9	nt
Cc1ccc(CNC(=O)CSc2nc3c(sc4ccccc43)c(=O)n2CCCN2CCCC2)cc1	1.5	-11.7	-4.4	42.7*
C=C1C(=O)O[C@@H]2C[C@@H](C)[C@@H]3C=CC(=O)[C@@]3(C)[C@@H](OC(C)=O)[C@H]12	35.1*	-3.2	-2.5	-10.2
Cc1nnc(SCCN2CCOCC2)c2nn(-c3ccccc3F)c(C)c12	78.8*	-46.1	10.3	1.7
C/C(=N\NC(=O)C(=O)Nc1cc(C)ccc1C)c1ccncc1	-9.0	-6.8	-7.0	3.9
COCc1cc(=O)[nH]c(Nc2nc3ccc(C)cc3o2)n1	35.9*	-21.2	-22.1	5.8
CCOC(=O)c1sc(N)c(C(N)=O)c1C	-8.7	30.1*	-16.4	-8.9
CNc1nc(CCN2C(=O)c3ccccc3C2=O)cs1	-5.2	-8.8	-4.3	7.2
COc1ccc2[nH]c(=O)cc(C(=O)O)c2c1	-0.5	3.5	2.2	17.5
Cn1c(C(C#N)C2=C(Cl)C(=O)N(c3ccccc3)C2=O)nc2ccccc21 (stereo not drawn)	-11.4	47.8*	-18.4	-0.2
Cc1nnc(SCC(=O)c2ccc(Cl)cc2)s1	6.2	-0.1	-2.7	40.5*
Cc1cc(C)nc(SCc2ccc(C(=O)N/N=C/c3ccncc3)cc2)n1	2.4	-10.8	-2.6	11.6
Cc1nc(NC(=O)c2ccc(-c3cc4ccccc4oc3=O)cc2)ccc1Br	2.2	11.9	1.9	-1.2
OC(COc1ccc(OCC(O)CN2CCCCCC2)cc1)CN1CCCCCC1 (stereo not drawn)	-14.9	-2.9	-1.5	-9.3
CCN(CC)c1ccc(NC2=C(Cl)C(=O)c3ccccc3C2=O)cc1	-6.2	34.8*	-3.2	nt
COc1cc(-c2noc(-c3ccccc3C(=O)NCc3ccco3)n2)cc(OC)c1OC	-17.6	41.9*	1.5	10.9
Cc1ccc(NC(=O)N(Cc2ccco2)Cc2cc3cc(C)cc(C)c3nc2Cl)cc1	-21.7	160.1*	-6.9	nt
CCCc1cc(=O)n2[nH]cnc2n1	-9.9	31.9*	-4.0	1.7
COc1ccc(CCN(C)S(=O)(=O)c2ccc(Cl)nc2)cc1OC	4.4	-1.4	-5.0	5.3
COc1ccc(S(=O)(=O)Nc2ccc(NC(C)=O)cc2)cc1[N+](=O)[O-]	-13.2	-10.7	-5.8	13.5
Cc1noc(C)c1COC(=O)[C@H](C)NS(=O)(=O)c1ccc(Cl)c(Cl)c1	1.9	-27.6	-3.5	9.1
O=C(c1cc(-c2cccs2)nc2ccccc12)N1CCN(c2ccccc2O)CC1	9.8	-11.3	-9.2	-2.3
SMILES	Mdm2 ligase inh	p47phox inh	Tb hexokinase	Rad51 HR inh
O=C(CSc1nc2ccccc2c(=O)n1-c1ccccc1)NCc1ccc2c(c1)OCO2	-5.0	52.6*	-3.4	4.0
Fc1cccc(-c2nnn3c2nc(Cl)c2ccccc23)c1	-13.9	-6.0	-4.4	-6.8
CCOC(=O)c1oc2cccc(O)c2c1C	-18.2	-19.9	-6.2	-4.3
O=C(c1ccc(CNc2c(N3CCCC3)c(=O)c2=O)cc1)N1CCN(C2CCCCC2)CC1	nt	34.8*	-3.9	nt
C#CCOCCOCCOCCNc1nc(N2CCN(C(=O)[C@H](CCCCN)n3cc([C@@H](N)CO)nn3)CC2)nc(N2CCN(C(=O)[C@H](Cc3cc4ccccc4[nH]3)n3cc([C@@H](N)Cc4ccc(O)cc4)nn3)CC2)n1	nt	38.7*	11.0	nt
Cc1cccc2cc(CN(Cc3ccco3)C(=O)Nc3cccc(C#N)c3)c(Cl)nc12	-11.1	-22.3	5.7	-0.1
CCn1nc(C)c(CNC(=O)Nc2ccc3c(c2)OCO3)c1C	-3.1	2.0	-0.7	1.5
COc1ccc(C)cc1C1=Nc2ccccc2C1(C)C	30.4*	-3.1	4.8	-1.4
O=C(N=Nc1c(O)n(C2OC(=O)c3ccccc32)c2ccccc12)c1ccco1 (stereo not drawn)	10.7	30.9*	-46.2	-9.0
O=[N+]([O-])c1cc([N+](=O)[O-])c2c(=Nc3ccccc3)n(-c3ccccc3)n(O)c2c1	-12.0	28.8	-3.3	-5.7
C=CSc1sc(Cl)c(N(CC)CC)c1[N+](=O)[O-]	-8.1	13.1	7.0	-23.9
COC(=O)c1cc(C(=O)OC)cc(N2C(=O)CC(NNC(=O)c3ccccc3Br)C2=O)c1 (stereo not drawn)	-13.8	-18.0	-5.7	7.1
CC1CCN(C(=O)C(C)c2ccc([N+](=O)[O-])cc2)CC1 (stereo not drawn)	-0.5	-10.1	2.9	3.1
CCOC(=O)CN1C(=O)N[C@@H](CCc2ccccc2)[C@@H](C(=O)OC)[C@H]1C	nt	nt	nt	52.9*
COC(=O)c1cc(C(=O)OC)cc(N2C(=O)CC(NNC(=O)c3ccc(C)cc3)C2=O)c1 (stereo not drawn)	-3.1	129.6*	0.3	7.5
COCCN(C(=O)CC1C(=O)NCCN1CC(c1ccccc1)c1ccccc1)C(C)C (stereo not drawn)	-4.3	-4.1	-1.2	3.0
Cc1noc(C)c1COC(=O)Cc1ccc(Cl)c(Cl)c1	-24.8	+	3.8	nt
Cn1c(CNC(=O)c2ccco2)nnc1SCC(=O)Nc1cccc(Br)c1	-8.7	-13.9	-0.4	-6.2
CN1CCN(CC(O)COc2ccc(C34CC5CC(CC(C5)C3)C4)cc2)CC1 (stereo not drawn)	-7.2	72.7*	-3.8	2.8
Cn1c(C(O)C(O)c2ccccc2)nc2ccccc21 (stereo not drawn)	-7.8	6.0	-10.6	5.7
O=C(CCc1ccccc1)NNC(=O)COc1ccccc1	-4.9	-3.3	-2.5	-6.4
Cc1ccc(S(=O)(=O)N2CCN(C(=O)CC(C)C)CC2)cc1	31.8*	-1.1	2.5	3.0
COc1ccc(-c2cc(C(F)(F)F)nc(S(=O)(=O)CCCC(=O)Nc3cccnc3Cl)n2)cc1OC	34.1*	-4.3	-15.0	2.1
CCCC(=O)NC(c1ccc(OC)c(OC)c1)c1cc(Cl)c2cccnc2c1O (stereo not drawn)	-3.6	-6.5	1.2	-9.7
O=C(/C=C/c1ccncc1)c1ccc(NC(=O)c2ccccc2F)cc1	-7.5	30.0*	-13.4	-8.0
CC(C)(C)c1ccc(OCC(=O)NNC(=O)CCc2ccccc2)cc1	-0.5	60.6*	3.3	nt
CCOC(=O)c1nnn(CC(=O)NC(=O)Nc2ccc(F)cc2)c1C(=O)OCC	-10.1	-6.6	-4.6	0.9
O=C(Nc1cccc(C(=O)O)c1)/C(=C/c1ccc([N+](=O)[O-])cc1)NC(=O)c1ccccc1	1.1	-2.2	-17.9	5.5
